In brackets after ≈: the same amount, converted by molar mass.
What was measured:
[1] = system: Mycobacteroides abscessus; assay: Antibacterial activity against Mycobacterium abscessus CIP104536 after 3 to 5 days by two fold serial dilution method; type: functional
Outline: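 Broth microdilution per CLSI in cation-adjusted Mueller–Hinton broth; exponential-phase inoculum 5 × 10^6 CFU/mL; two-fold serial dilutions from highest concentration, solvent wells as control; 30 °C for 3−5 days; MIC read visually and confirmed by absorbance at 560 nm; triplicate on three independent occasions.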

[2] = system: Mycobacterium tuberculosis; assay: Antibacterial activity against Mycobacterium tuberculosis by AlamarBlue assay; type: functional
[3] = Selectivity index, ratio of IC50 for African green monkey Vero cells to MIC for Mycobacterium abscessus CIP104536; type: toxicity; conditions: read-out: Selectivity Index
[4] = Selectivity index, ratio of IC50 for African green monkey Vero cells to MIC=<90 for Mycobacterium tuberculosis; type: toxicity; conditions: read-out: Selectivity Index
[5] = system: Vero; assay: Cytotoxicity against African green monkey Vero cells; type: cell-based; conditions: Chlorocebus sabaeus
[6] = system: Mycobacteroides abscessus; assay: Antibacterial activity against CF patient derived Mycobacterium abscessus subsp. abscessus isolate 2524 rough variant after 3 to 5 days by two fold serial dilution method; type: functional
Outline: (§1)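 Broth microdilution in cation-adjusted Mueller−Hinton broth per CLSI; inoculum 5 × 10^6 CFU/mL of exponential-phase bacteria; two-fold serial dilutions, solvent-only wells as control; 30 °C for 3−5 days; MIC read visually and confirmed by absorbance at 560 nm; triplicate on three independent occasions.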

[7] = Antibacterial activity against CF patient derived Mycobacterium abscessus subsp. bolletii isolate 112 rough variant after 3 to 5 days by two fold serial dilution method; type: functional; conditions: Mycobacteroides abscessus; outline: as §1
[8] = Antibacterial activity against CF patient derived Mycobacterium abscessus subsp. bolletii isolate 97 smooth variant after 3 to 5 days by two fold serial dilution method; type: functional; conditions: Mycobacteroides abscessus; outline: as §1
[9] = system: Mycobacteroides abscessus; assay: Antibacterial activity against Addison's disease patient derived Mycobacterium abscessus subsp. massiliense isolate CIP108297 rough variant after 3 to 5 days by two fold serial dilution method; type: functional; outline: as §1
[10] = system: Mycobacteroides abscessus; assay: Antibacterial activity against non CF patient derived Mycobacterium abscessus subsp. abscessus isolate 3022 rough variant after 3 to 5 days by two fold serial dilution method; type: functional; outline: as §1
[11] = system: Mycobacteroides abscessus; assay: Antibacterial activity against non CF patient derived Mycobacterium abscessus subsp. abscessus isolate CIP104536 smooth variant after 3 to 5 days by two fold serial dilution method; type: functional; outline: as §1
[12] = Antibacterial activity against CF patient derived Mycobacterium abscessus subsp. bolletii isolate 108 rough variant after 3 to 5 days by two fold serial dilution method; type: functional; conditions: Mycobacteroides abscessus; outline: as §1
[13] = Antibacterial activity against non CF patient derived Mycobacterium abscessus subsp. bolletii isolate 19 rough variant after 3 to 5 days by two fold serial dilution method; type: functional; conditions: Mycobacteroides abscessus; outline: as §1
[14] = system: Mycobacteroides abscessus; assay: Antibacterial activity against CF patient derived Mycobacterium abscessus subsp. massiliense isolate 120 smooth variant after 3 to 5 days by two fold serial dilution method; type: functional; outline: as §1
[15] = system: Mycobacteroides abscessus; assay: Antibacterial activity against CF patient derived Mycobacterium abscessus subsp. abscessus isolate 2069 smooth variant after 3 to 5 days by two fold serial dilution method; type: functional; outline: as §1
[16] = system: Mycobacteroides abscessus; assay: Antibacterial activity against CF patient derived Mycobacterium abscessus subsp. massiliense isolate 100 smooth variant after 3 to 5 days by two fold serial dilution method; type: functional; outline: as §1
[17] = system: Mycobacteroides abscessus; assay: Antibacterial activity against CF patient derived Mycobacterium abscessus subsp. abscessus isolate 3321 smooth variant after 3 to 5 days by two fold serial dilution method; type: functional; outline: as §1
[18] = system: Mycobacteroides abscessus; assay: Antibacterial activity against non CF patient derived Mycobacterium abscessus subsp. abscessus isolate 2587 smooth variant after 3 to 5 days by two fold serial dilution method; type: functional; outline: as §1
[19] = Antibacterial activity against Mycobacterium abscessus subsp. bolletii isolate CIP108541 smooth variant after 3 to 5 days by two fold serial dilution method; type: functional; conditions: Mycobacteroides abscessus; outline: as §1
[20] = system: Mycobacteroides abscessus; assay: Antibacterial activity against CF patient derived Mycobacterium abscessus subsp. abscessus smooth variant after 3 to 5 days by two fold serial dilution method; type: functional; outline: as §1
[21] = system: Mycobacteroides abscessus; assay: Antibacterial activity against CF patient derived Mycobacterium abscessus subsp. abscessus isolate 2648 rough variant after 3 to 5 days by two fold serial dilution method; type: functional; outline: as §1
[22] = system: Mycobacteroides abscessus; assay: Antibacterial activity against Addison's disease patient derived Mycobacterium abscessus subsp. massiliense isolate CIP108297 smooth variant after 3 to 5 days by two fold serial dilution method; type: functional; outline: as §1
[23] = Antibacterial activity against non CF patient derived Mycobacterium abscessus subsp. bolletii isolate 17 smooth variant after 3 to 5 days by two fold serial dilution method; type: functional; conditions: Mycobacteroides abscessus; outline: as §1
[24] = system: Mycobacteroides abscessus; assay: Antibacterial activity against CF patient derived Mycobacterium abscessus subsp. massiliense isolate 212 smooth variant after 3 to 5 days by two fold serial dilution method; type: functional; outline: as §1
[25] = system: Mycobacteroides abscessus; assay: Antibacterial activity against CF patient derived Mycobacterium abscessus subsp. massiliense isolate 185 smooth variant after 3 to 5 days by two fold serial dilution method; type: functional; outline: as §1
[26] = system: Mycobacteroides abscessus; assay: Antibacterial activity against CF patient derived Mycobacterium abscessus subsp. massiliense isolate 107 smooth variant after 3 to 5 days by two fold serial dilution method; type: functional; outline: as §1
[27] = Antibacterial activity against CF patient derived Mycobacterium abscessus subsp. bolletii isolate 116 smooth variant after 3 to 5 days by two fold serial dilution method; type: functional; conditions: Mycobacteroides abscessus; outline: as §1
[28] = system: Mycobacteroides abscessus; assay: Antibacterial activity against CF patient derived Mycobacterium abscessus subsp. abscessus isolate 1298 smooth variant after 3 to 5 days by two fold serial dilution method; type: functional; outline: as §1
[29] = system: Mycobacteroides abscessus; assay: Antibacterial activity against CF patient derived Mycobacterium abscessus subsp. massiliense isolate 140 smooth variant after 3 to 5 days by two fold serial dilution method; type: functional; outline: as §1
[30] = Antibacterial activity against CF patient derived Mycobacterium abscessus subsp. bolletii isolate 114 smooth variant after 3 to 5 days by two fold serial dilution method; type: functional; conditions: Mycobacteroides abscessus; outline: as §1
[31] = system: Mycobacteroides abscessus; assay: Antibacterial activity against CF patient derived Mycobacterium abscessus subsp. massiliense isolate 122 smooth variant after 3 to 5 days by two fold serial dilution method; type: functional; outline: as §1
[32] = system: Mycobacteroides abscessus; assay: Antibacterial activity against non CF patient derived Mycobacterium abscessus subsp. abscessus isolate CIP104536 rough variant after 3 to 5 days by two fold serial dilution method; type: functional; outline: as §1
[33] = system: Mycobacteroides abscessus; assay: Antibacterial activity against CF patient derived Mycobacterium abscessus subsp. massiliense isolate 210 rough variant after 3 to 5 days by two fold serial dilution method; type: functional; outline: as §1
[34] = system: Mycobacteroides abscessus; assay: Antibacterial activity against CF patient derived Mycobacterium abscessus subsp. massiliense isolate 111 smooth variant after 3 to 5 days by two fold serial dilution method; type: functional; outline: as §1
[35] = system: Mycobacteroides abscessus; assay: Antibacterial activity against CF patient derived Mycobacterium abscessus subsp. abscessus rough variant after 3 to 5 days by two fold serial dilution method; type: functional; outline: as §1

Cc1cc(C)c2cc(CNC(=O)C3CCCCCC3)[nH]c2c1
MIC [1]: > 32 µg/mL | MIC=<90 [2]: 16 µg/mL (≈ 53.6 µM)

C[C@@H]1[C@@H](NC(=O)c2cc3ccc(Br)cc3[nH]2)C[C@H]2C[C@@H]1C2(C)C
MIC [1]: 0.125 µg/mL (≈ 0.333 µM) | MIC=<90 [2]: 0.0039 µg/mL (≈ 0.0104 µM)

CC1(C)C2CC[C@@]1(C)C(NC(=O)c1cc3c(Cl)cc(Cl)cc3[nH]1)C2 (stereo partly drawn)
selectivity ratio [3]: 0.25 | selectivity ratio [4]: 513 | IC50 [5]: 8 µg/mL (≈ 21.9 µM) | MIC [1]: > 32 µg/mL | MIC=<90 [2]: 0.0156 µg/mL (≈ 0.0427 µM)

NCC[C@H](O)C(=O)N[C@@H]1C[C@H](N)[C@@H](O[C@H]2O[C@H](CN)[C@@H](O)[C@H](O)[C@H]2O)[C@H](O)[C@H]1O[C@H]1O[C@H](CO)[C@@H](O)[C@H](N)[C@H]1O [AMIKACIN]
MIC [6]: 25 µg/mL (≈ 42.7 µM) | MIC [7]: > 100 µg/mL | MIC [8]: 12.5 µg/mL (≈ 21.3 µM) | MIC [9]: 12.5 µg/mL (≈ 21.3 µM) | MIC [10]: 12.5 µg/mL (≈ 21.3 µM) | MIC [11]: 25 µg/mL (≈ 42.7 µM) | MIC [12]: 12.8 µg/mL (≈ 21.9 µM) | MIC [13]: 50 µg/mL (≈ 85.4 µM) | MIC [14]: 12.5 µg/mL (≈ 21.3 µM) | MIC [15]: 25 µg/mL (≈ 42.7 µM) | MIC [16]: > 100 µg/mL | MIC [17]: 25 µg/mL (≈ 42.7 µM) | MIC [18]: 25 µg/mL (≈ 42.7 µM) | MIC [19]: 25 µg/mL (≈ 42.7 µM) | MIC [20]: 12.5 µg/mL (≈ 21.3 µM) | MIC [21]: 12.5 µg/mL (≈ 21.3 µM) | MIC [22]: 25 µg/mL (≈ 42.7 µM) | MIC [23]: 12.5 µg/mL (≈ 21.3 µM) | MIC [24]: 25 µg/mL (≈ 42.7 µM) | MIC [25]: 25 µg/mL (≈ 42.7 µM) | MIC [26]: 12.5 µg/mL (≈ 21.3 µM) | MIC [27]: 12.5 µg/mL (≈ 21.3 µM) | MIC [28]: 12.5 µg/mL (≈ 21.3 µM) | MIC [29]: 25 µg/mL (≈ 42.7 µM) | MIC [30]: 12.5 µg/mL (≈ 21.3 µM) | MIC [31]: 12.5 µg/mL (≈ 21.3 µM) | MIC [32]: 12.5 µg/mL (≈ 21.3 µM) | MIC [33]: 12.5 µg/mL (≈ 21.3 µM) | MIC [34]: 25 µg/mL (≈ 42.7 µM) | MIC [35]: 12.5 µg/mL (≈ 21.3 µM)

Cc1cc(C)c2cc(C(=O)NC34CC5CC(CC(C5)C3)C4)oc2c1
MIC [1]: 1 µg/mL (≈ 3.09 µM) | MIC=<90 [2]: 1 µg/mL (≈ 3.09 µM)

O=C(Nc1nc2ccc(OC(F)(F)F)cc2s1)C1CCCCCC1
MIC [1]: > 32 µg/mL | MIC=<90 [2]: 128 µg/mL (≈ 357 µM)

Cc1cccc2[nH]c(C(=O)NC3CCCCCC3)cc12
MIC [1]: 0.25 µg/mL (≈ 0.925 µM) | MIC=<90 [2]: 0.0313 µg/mL (≈ 0.116 µM)

O=C(NC1CCCCCCC1)c1cc2c(C(F)(F)F)cc(C(F)(F)F)cc2[nH]1
MIC [1]: 0.5 µg/mL (≈ 1.23 µM) | MIC=<90 [2]: 0.0156 µg/mL (≈ 0.0384 µM)

CO[C@H]1/C=C/O[C@@]2(C)Oc3c(C)c(O)c4c(O)c(c(/C=N/N5CCN(C)CC5)c(O)c4c3C2=O)NC(=O)/C(C)=C\C=C\[C@H](C)[C@H](O)[C@@H](C)[C@@H](O)[C@@H](C)[C@H](OC(C)=O)[C@@H]1C [RIFAMPIN]
IC50 [5]: > 256 µg/mL

Cc1ccc2cc(C(=O)NC3CCCCCC3)[nH]c2c1
MIC [1]: 0.25 µg/mL (≈ 0.925 µM) | MIC=<90 [2]: 0.0313 µg/mL (≈ 0.116 µM)

Cc1ccc2[nH]c(C(=O)NC3CCCCCC3)cc2c1
MIC [1]: 0.25 µg/mL (≈ 0.925 µM) | MIC=<90 [2]: 0.25 µg/mL (≈ 0.925 µM)

Cc1cccc2cc(C(=O)NC3CCCCCC3)[nH]c12
MIC [1]: 16 µg/mL (≈ 59.2 µM) | MIC=<90 [2]: 1 µg/mL (≈ 3.7 µM)

Cc1cc(C)c2cc(C(=O)NC3CCCCCCC3)oc2c1
MIC [1]: 0.5 µg/mL (≈ 1.67 µM) | MIC=<90 [2]: 8 µg/mL (≈ 26.7 µM)

O=C(NC12CC3CC(CC(C3)C1)C2)c1cc2ccc(Br)cc2[nH]1
selectivity ratio [3]: ≥ 4 | selectivity ratio [4]: ≥ 4100 | IC50 [5]: ≥ 64 µg/mL | MIC [1]: 16 µg/mL (≈ 42.9 µM) | MIC=<90 [2]: 0.0156 µg/mL (≈ 0.0418 µM)

C[C@@H](NC(=O)c1cc2c(Cl)cc(Cl)cc2[nH]1)C1CCCCC1
MIC [1]: 0.5 µg/mL (≈ 1.47 µM) | MIC=<90 [2]: 2 µg/mL (≈ 5.9 µM)
